Experimental data: ChEMBL document CHEMBL4138245, “Design and synthesis of novel quinacrine-[1,3]-thiazinan-4-one hybrids for their anti-breast cancer activity” (Eur J Med Chem, 2018)
Activity calls are given as the source filed them. The rule behind the calls is not given here.

Assays:
[1] = tested on: MDA-MB-468; assay: Antiproliferative activity against human MDA-MB-468 cells assessed as compound concentration required to show complete inhibition of cell viability up to 96 hrs by SRB assay; assay type: functional
[2] = tested on: BT-474; assay: Antiproliferative activity against human BT474 cells assessed as compound concentration required to show complete inhibition of cell viability up to 96 hrs by SRB assay; assay type: functional
[3] = tested on: 184B5; assay: Antiproliferative activity against human 184B5 cells after 48 hrs by SRB assay; assay type: cell-based; settings: 184B5, 48 h
How it was run: (§1)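 SRB assay: 5,000-10,000 cells/well plated, 24 h at 37 °C/5% CO2 before drug; seven concentrations from 100 μM down (two- to ten-fold serial dilutions, DMSO ≤0.1% final) for 48 h; TCA fixation (10% final, 60 min, 4 °C), 0.4% SRB in 1% acetic acid, solubilized in 10 mM Tris base, absorbance 515-564 nm; growth = (Ti−Tz)/(C−Tz)×100; IC50 from sigmoidal variable-slope fit; triplicates, ≥2 independent experiments.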

[4] = tested on: MCF7; assay: Cell cycle arrest in human MCF7 cells assessed as accumulation at sub-G1 phase at 2 uM after 48 hrs by propidium iodide staining based flow cytometry; assay type: functional
How it was run: (§2)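 MCF7, MDA-MB231 and non-cancer 184B5 breast cells exposed to 2 μM for 48 h, then cell-cycle analysis by flow cytometry; duplicates, repeated three times.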

[5] = tested on: CAMA-1; assay: Antiproliferative activity against human CAMA1 cells assessed as compound concentration required to show complete inhibition of cell viability up to 96 hrs by SRB assay; assay type: functional
[6] = Selectivity index, ratio of compound concentration for cell killing activity in human MCF10A cells to compound concentration for cell killing activity in human BT474 cells; assay type: toxicity, cell-based; settings: MCF10A cells versus BT474 cells, read-out: Selectivity Index
[7] = tested on: MCF7; assay: Cell cycle arrest in human MCF7 cells assessed as DNA content at 2 uM after 12 hrs by BrdU incorporation assay (reference value: 20.7%); assay type: functional
[8] = tested on: 184B5; assay: Antiproliferative activity against human 184B5 cells assessed as compound concentration required to show complete inhibition of cell viability up to 96 hrs by SRB assay; assay type: cell-based; settings: 184b5, 96 h
[9] = Selectivity index, ratio of compound concentration for cell killing activity in human MCF10A cells to compound concentration for cell killing activity in human MCF7 cells; assay type: toxicity, cell-based; settings: MCF10A cells versus MCF7 cells, read-out: Selectivity Index
[10] = tested on: MDA-MB-231; assay: Inhibition of DNA replication in human MDA-MB-231 cells assessed as EdU incorporation at 2 uM pretreated for 48 hrs followed by EdU addition at final 45 mins of 48 hrs incubation time (reference value: 45 to 63%); assay type: functional; design: scale not given: the % may be the effect or the level left
[11] = tested on: MDA-MB-231; assay: Antiproliferative activity against human MDA-MB-231 cells assessed as compound concentration required to show complete inhibition of cell viability up to 96 hrs by SRB assay; assay type: functional
[12] = Selectivity index, ratio of compound concentration for cell killing activity in human MCF10A cells to compound concentration for cell killing activity in human MDA-MB-453 cells; assay type: toxicity, cell-based; settings: MCF10A cells versus MDA-MB-453 cells, read-out: Selectivity Index
[13] = Selectivity index, ratio of compound concentration for cell killing activity in human MCF10A cells to compound concentration for cell killing activity in human BT20 cells; assay type: toxicity, cell-based; settings: MCF10A cells versus BT20 cells, read-out: Selectivity Index
[14] = tested on: MCF7; assay: Inhibition of DNA replication in human MCF7 cells assessed as EdU incorporation at 2 uM pretreated for 48 hrs followed by EdU addition at final 45 mins of 48 hrs incubation time (reference value: 45 to 63%); assay type: functional; design: scale not given: the % may be the effect or the level left
[15] = Selectivity index, ratio of compound concentration for cell killing activity in human 184B5 cells to compound concentration for cell killing activity in human NCI-H1975 cells; assay type: toxicity, cell-based; settings: 184B5 cells versus NCI-H1975 cells, read-out: Selectivity Index
[16] = tested on: LNCaP; assay: Antiproliferative activity against human LNCAP cells assessed as compound concentration required to show complete inhibition of cell viability up to 96 hrs by SRB assay; assay type: functional
[17] = tested on: PC-3; assay: Antiproliferative activity against human PC3 cells assessed as compound concentration required to show complete inhibition of cell viability up to 96 hrs by SRB assay; assay type: functional
[18] = Selectivity index, ratio of compound concentration for cell killing activity in human MCF10A cells to compound concentration for cell killing activity in human MDA-MB-468 cells; assay type: toxicity, cell-based; settings: MCF10A cells versus MDA-MB-468 cells, read-out: Selectivity Index
[19] = Selectivity index, ratio of compound concentration for cell killing activity in human MCF10A cells to compound concentration for cell killing activity in human LNCAP cells; assay type: toxicity, cell-based; settings: MCF10A cells versus LNCAP cells, read-out: Selectivity Index
[20] = Selectivity index, ratio of compound concentration for cell killing activity in human MCF10A cells to compound concentration for cell killing activity in human A549 cells; assay type: toxicity, cell-based; settings: MCF10A cells versus A549 cells, read-out: Selectivity Index
[21] = tested on: MCF-10A; assay: Antiproliferative activity against human MCF10A cells assessed as compound concentration required to show complete inhibition of cell viability up to 96 hrs by SRB assay; assay type: cell-based
[22] = Selectivity index, ratio of compound concentration for cell killing activity in human MCF10A cells to compound concentration for cell killing activity in human MDA-MB-231 cells; assay type: toxicity, cell-based; settings: MCF10A cells versus MDA-MB-231 cells, read-out: Selectivity Index
[23] = tested on: MCF7; assay: Cell cycle arrest in human MCF7 cells assessed as accumulation at S phase at 2 uM after 48 hrs by propidium iodide staining based flow cytometry; assay type: functional; how it was run: as §2
[24] = Selectivity index, ratio of compound concentration for cell killing activity in human MCF10A cells to compound concentration for cell killing activity in human PC3 cells; assay type: toxicity, cell-based; settings: MCF10A cells versus PC3 cells, read-out: Selectivity Index
[25] = tested on: MDA-MB-468; assay: Antiproliferative activity against human MDA-MB-468 cells after 48 hrs by SRB assay; assay type: functional, cell-based; settings: MDA-MB-468, 48 h; how it was run: as §1
[26] = tested on: BT-20; assay: Antiproliferative activity against human BT20 cells assessed as compound concentration required to show complete inhibition of cell viability up to 96 hrs by SRB assay; assay type: functional
[27] = target: Serine/threonine-protein kinase Chk2 (Homo sapiens) (UniProt O96017); assay: Induction of CHK2 phosphorylation at T68 residue in human MCF7 cells at 2 uM after 12 to 48 hrs by Western blot method; assay type: cell-based
[28] = tested on: MCF7; assay: Anticlonogenic activity against human MCF7 cells at 0.39 to 1.5 uM after 12 hrs by crystal violet staining based assay; assay type: functional, cell-based
How it was run: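 Clonogenic assay: 1000 cells/well seeded, treated after overnight attachment for 12 h, then medium replaced and cells grown until control colonies were large enough; colonies stained with crystal violet.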

[29] = Selectivity index, ratio of compound concentration for cell killing activity in human 184B5 cells to compound concentration for cell killing activity in human MDA-MB-453 cells; assay type: toxicity, cell-based; settings: 184B5 cells versus MDA-MB-453 cells, read-out: Selectivity Index
[30] = tested on: MDA-MB-231; assay: Cell cycle arrest in human MDA-MB-231 cells assessed as accumulation at sub-G1 phase at 2 uM after 48 hrs by propidium iodide staining based flow cytometry; assay type: functional; how it was run: as §2

Sequence of Serine/threonine-protein kinase Chk2 (Homo sapiens) (O96017 whole entry): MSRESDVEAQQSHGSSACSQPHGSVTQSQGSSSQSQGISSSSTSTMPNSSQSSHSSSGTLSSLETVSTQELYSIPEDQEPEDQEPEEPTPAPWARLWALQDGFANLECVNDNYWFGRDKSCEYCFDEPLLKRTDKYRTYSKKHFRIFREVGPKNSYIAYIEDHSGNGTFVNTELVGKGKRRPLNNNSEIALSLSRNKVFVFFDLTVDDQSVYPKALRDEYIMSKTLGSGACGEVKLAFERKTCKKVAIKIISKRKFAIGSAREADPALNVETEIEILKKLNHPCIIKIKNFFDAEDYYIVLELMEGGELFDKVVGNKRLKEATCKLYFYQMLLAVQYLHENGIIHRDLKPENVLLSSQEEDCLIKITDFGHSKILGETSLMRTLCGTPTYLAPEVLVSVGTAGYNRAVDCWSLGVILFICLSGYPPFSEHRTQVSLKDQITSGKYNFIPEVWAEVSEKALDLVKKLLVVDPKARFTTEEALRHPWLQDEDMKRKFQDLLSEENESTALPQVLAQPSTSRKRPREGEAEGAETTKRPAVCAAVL

COc1ccc2nc3cc(Cl)ccc3c(NCCCN3C(=O)CCSC3c3cccs3)c2c1 (stereo not given)
Activity [1]: 2 µM
Activity [2]: 1 µM
IC50 [3]: 4.96 µM
Activity [4]: Active
Activity [5]: 2 µM
selectivity ratio [6]: 3 to 6
Activity [7]: 8.7%
Activity [8]: 6 µM
selectivity ratio [9]: 3 to 6
Activity [10]: 10%
Activity [11]: 2 µM
selectivity ratio [12]: 3 to 6
selectivity ratio [13]: 3 to 6
Activity [14]: 5%
selectivity ratio [15]: 3 to 6
Activity [16]: 2 µM
Activity [17]: 2 µM
selectivity ratio [18]: 3 to 6
selectivity ratio [19]: 3 to 6
selectivity ratio [20]: 3 to 6
Activity [21]: > 6 µM
selectivity ratio [22]: 3 to 6
Activity [23]: Active
selectivity ratio [24]: 3 to 6
IC50 [25]: 1.73 µM
Activity [26]: 1 µM
Activity [27]: inactive
Activity [28]: Active
selectivity ratio [29]: 3 to 6
Activity [30]: Active
